# Source: article PMC3573810 (Drug Design, Development and Therapy, 2013)
# Key:
# [1] = test system: Salmonella typhimurium TA1535; experiment: Antimutagenicity assay against sodium azide; format: cell-based
# Procedure, shortened: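 S. typhimurium TA1535 exposed at 37°C for 30 min to test compound (10 and 20 μM, or 5 and 10 μM for two compounds) and NaN3 (1 μg/plate). Pre-exposure adds NaN3 after the 30 min compound step; co-exposure combines all three together. Plated on minimal glucose agar; revertants counted after 48 h, triplicate. Mutant frequency = mutant colonies/viable colonies.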
# [2] = test system: Salmonella typhimurium TA1535; format: cell-based; conditions: NaN3 1 μg/plate alone, no bichalcophene
# Procedure, shortened: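 Overnight S. typhimurium TA1535 diluted 10−7, shaken 30 min at 37°C in phosphate buffer with NaN3 (1 μg/plate) plus test compound (10 and 20 μM, or 5 and 10 μM for two compounds) or NaN3 alone. Colonies counted on triplicate plates after 24 h and compared with untreated bacteria. ANOVA with Fisher's PLSD, P<0.05.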
smiles,measurement,setting,value
"[N-]=[N+]=[N-].[Na+] [NaN3, sodium azide]","NaN3 mutagenicity, revertant colonies/plate","[1]; NaN3 1 μg/plate alone, spontaneous 34.3 ± 4.0",384.7 ± 14.7 (0) revertant colonies/plate
same,Mutant frequency,"[1]; NaN3 alone, mutant colonies (Table 6)/viable colonies (Table 3)",10.43 (100)
same,"Viability, % of control",[2],105 % of control
same,"Viability, colonies/plate",[2],36.9 ± 4.3 colonies/plate
